≈ marks a conversion by molar mass, not a printed value.
Tests used:
[1] = biological target: 3',5'-cyclic-AMP phosphodiesterase 4B (Homo sapiens, UniProt Q07343); assay: Inhibition of recombinant human PDE4B1 using [3H]-cAMP as substrate […] measured after 60 mins by scintillation proximity assay
Method in brief: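 Compounds ranged from 10 μM to 10 pM. The reaction was started with PDE4 enzyme and run 60 min at room temperature with agitation (about 10−20% conversion), then stopped with SPA beads. [3H]-AMP was counted by scintillation.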

[2] = Inhibition of PDE4 in human whole blood PBMC assessed as reduction in LPS-induced TNFalpha production after 24 hrs by ELISA
Method in brief: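 Heparinized whole blood from healthy donors was preincubated with LPS (1 μg/mL final) at 37 °C for 10 min. It was then added to compounds in DMSO and incubated 24 h at 37 °C with agitation, then centrifuged. Serum TNF-α was measured by sandwich ELISA with TMB read-out at 450 nm. Experiments were done 2−3 times and duplicates were averaged.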

[3] = Apparent permeability of the compound by PAMPA assay; type: physicochemical
Rattus norvegicus [4] = assay: (§1) Antiinflammatory activity in Sprague-Dawley rat LPS-induced neutrophilia model assessed as inhibition of LPS-induced increase in netrophils in bronchoalveolar lavage at 1000 ug/kg, it administered single dose as microspray dosed 1 hr prior to nebulized LPS challenge measured after 4 hrs by flow cytometric analysis; type: functional
Method in brief: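 Compound was suspended in PBS with 0.2% Tween 80, homogenized, and lower doses were made by 1:10 dilution. Rats (male Sprague-Dawley, 230−280 g, fasted, isoflurane) received 0.2 mL intratracheally by microsprayer, about 1 cm above the carina. Nebulized LPS challenge (30 mL over 40 min) followed 1 h later. BAL neutrophils were counted by flow cytometry 4 h after challenge.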

Mustela putorius furo [5] = assay: Toxicity in it dosed ferret assessed as emesis administered as dry powder co-mixtured with lactose after 1 hr post dose; type: organism-based; conditions: in vivo, inhaled_or_intranasal
Rattus norvegicus [6] = assay: Pro-inflammatory activity in Sprague-Dawley rat assessed as increase in neutrophils in bronchoalveolar lavage at 3000 ug/kg, it administered as single dose via dry powder insufflator after 18 hrs post dose by flow cytometric analysis relative to basal level; type: ADME; conditions: in vivo, inhaled_or_intranasal, 3 mg/kg
Method in brief: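 Fasted male Sprague-Dawley rats (230−280 g) under isoflurane received 5 mg […] co-mixed with lactose, delivered intratracheally by DP-4 insufflator with 5 mL air. 18 h later, LPS (1:100 dilution of 10 mg/mL in PBS; 30 mL) was nebulized in chambers over 40 min. BAL was taken 4 h later and neutrophils were counted by flow cytometry. Lactose-only control.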

[7] = Cmax in Sprague-Dawley rat at 500 ug/kg, iv; type: ADME; parameters: dose 500 ug/kg, route intravenous; conditions: in vivo, 0.5 mg/kg
[8] = Thermodynamic solubility of the compound at 37 degC
Lung [9] = assay: Drug level in Sprague-Dawley rat lung at 1000 ug/kg, it administered as dry powder measured at 6 hrs post dose; type: ADME, tissue-based; conditions: in vivo, inhaled_or_intranasal, 1 mg/kg
Method in brief: (§2)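 Dry powder (5% w/w with lactose) was given intratracheally to rats. Compound was recovered from lung biopsies at times over a 24 h period and expressed as percentage of the total administered dose.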

Lung [10] = assay: Drug level in Sprague-Dawley rat lung at 1000 ug/kg, it administered as dry powder measured over 24 hrs post dose; type: ADME, tissue-based; conditions: in vivo, inhaled_or_intranasal, 1 mg/kg; method in brief: as §2
Rattus norvegicus [11] = assay: as §1, with “at 100 to 3000” for “at 1000”, “administered as” for “administered”, “dose via dry powder insufflator” for “dose as microspray”, “1 to 18 hrs” for “1 hr”; type: functional
Method in brief: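 Male Sprague-Dawley rats (230−280 g, fasted) were anaesthetized with isoflurane. Micronized compound co-mixed with lactose (5 mg of mix) was insufflated intratracheally through a cannula with 5 mL air. One or 18 h later, LPS solution (30 mL) was nebulized into a chamber over 40 min. After 4 h, BAL was done with 2 × 2 mL PBS and neutrophils were counted by flow cytometry. Controls were lactose alone and fluticasone (10% in lactose).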

Lung [12] = assay: Drug level in Sprague-Dawley rat lung at 1000 ug/kg, it administered as dry powder measured up to 6 hrs post dose; type: ADME, tissue-based; conditions: in vivo, inhaled_or_intranasal, 1 mg/kg; method in brief: as §2
[13] = AUC in Sprague-Dawley rat at 500 ug/kg, iv; type: ADME; conditions: in vivo, 0.5 mg/kg
Lung [14] = assay: Drug level in Sprague-Dawley rat lung at 1000 ug/kg, it administered as dry powder measured up to 18 hrs post dose; type: ADME, tissue-based; conditions: in vivo, inhaled_or_intranasal, 1 mg/kg; method in brief: as §2
[15] = Volume of distribution at steady state in Sprague-Dawley rat at 500 ug/kg, iv; type: ADME; conditions: in vivo, 0.5 mg/kg, read-out: Vdss
[16] = Clearance in Sprague-Dawley rat at 500 ug/kg, iv; type: ADME; conditions: in vivo, 0.5 mg/kg
[17] = Plasma concentration in Sprague-Dawley rat at 1000 ug/kg, it measured up to 1 hr post dose; type: ADME, cell-free; conditions: inhaled or intranasal, 1 mg/kg
Mustela putorius furo [18] = assay: Toxicity in ferret assessed as emesis at 30 ug/kg, it administered as dry powder co-mixtured with lactose after 1 hr post dose; conditions: in vivo, inhaled_or_intranasal, 0.03 mg/kg
[19] = Half life in Sprague-Dawley rat at 500 ug/kg, iv; type: ADME; conditions: in vivo, 0.5 mg/kg
Rattus norvegicus [20] = assay: Pro-inflammatory activity in Sprague-Dawley rat assessed as increase in neutrophils in bronchoalveolar lavage at 1000 ug/kg, it administered as single dose via dry powder insufflator after 18 hrs post dose by flow cytometric analysis relative to basal level; type: ADME; conditions: in vivo, inhaled_or_intranasal, 1 mg/kg

Chain of 3',5'-cyclic-AMP phosphodiesterase 4B (Q07343 whole entry): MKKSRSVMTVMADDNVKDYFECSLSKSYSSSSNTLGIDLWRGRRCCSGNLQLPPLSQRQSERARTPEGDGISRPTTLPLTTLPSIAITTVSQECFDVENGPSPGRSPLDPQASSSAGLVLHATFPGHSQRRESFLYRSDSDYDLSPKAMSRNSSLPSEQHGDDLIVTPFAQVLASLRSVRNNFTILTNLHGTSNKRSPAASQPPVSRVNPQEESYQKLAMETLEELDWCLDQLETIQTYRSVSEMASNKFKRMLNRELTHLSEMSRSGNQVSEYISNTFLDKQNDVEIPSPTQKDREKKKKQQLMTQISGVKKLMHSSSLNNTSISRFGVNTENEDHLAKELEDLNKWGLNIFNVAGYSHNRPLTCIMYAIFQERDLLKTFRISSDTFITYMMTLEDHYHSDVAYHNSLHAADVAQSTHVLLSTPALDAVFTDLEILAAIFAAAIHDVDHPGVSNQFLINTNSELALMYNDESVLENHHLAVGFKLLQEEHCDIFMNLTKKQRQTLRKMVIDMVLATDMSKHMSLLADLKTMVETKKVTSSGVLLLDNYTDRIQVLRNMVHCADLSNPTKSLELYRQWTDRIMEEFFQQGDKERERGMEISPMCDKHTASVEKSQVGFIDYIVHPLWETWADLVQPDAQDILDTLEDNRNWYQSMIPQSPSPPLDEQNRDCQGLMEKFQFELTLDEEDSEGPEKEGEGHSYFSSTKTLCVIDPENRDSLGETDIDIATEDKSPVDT

| IC50 [1] [nM] | IC50 [2] [nM] | Structure (SMILES) | also measured |
| --- | --- | --- | --- |
| 12 | – | NC(=O)c1cccc(Nc2cc(-c3ccccc3)nc3c2C(=O)NCC3)c1 | – |
| 0.43 | 0.47 | O=C1NCCc2nc(-c3ccccc3)cc(Nc3cccc4c3ccc[n+]4[O-])c21 | – |
| 3.3 | 13 | N#Cc1cccc(Nc2cc(-c3ccccc3)nc3c2C(=O)NCC3)c1 | – |
| 24 | – | O=C1NCCc2nc(-c3ccccc3)cc(Nc3cccc(CO)c3)c21 | – |
| 56 | – | O=C1NCCc2nc(-c3ccccc3)cc(Nc3nn(-c4ccccc4)c4ncccc34)c21 | – |
| 11 | – | Cn1nc(Nc2cc(-c3ccccc3)nc3c2C(=O)NCC3)c2cccnc21 | – |
| 0.96 | 0.92 | O=C1NCCc2nc(-c3ccccc3)cc(Nc3cccc4ncccc34)c21 | – |
| 0.045 | 0.075 | O=C(NC1CC1)c1cccc(-c2cccc(-c3cc(Nc4cccc5c4ccc[n+]5[O-])c4c(n3)CCNC4=O)c2)c1 | – |
| 52 | 40 | COc1cccc(Nc2nc(-c3ccccc3)nc3c2C(=O)NCC3)c1 | – |
| 0.11 | 0.52 | O=C(O)c1ccc(-c2cccc(-c3cc(Nc4cccc5ncccc45)c4c(n3)CCNC4=O)c2)cc1 | – |
| 0.75 | 1.5 | O=C1NCCc2nc(-c3ccc(F)c(F)c3)cc(Nc3cccc4ncccc34)c21 | – |
| 12 | – | O=C1NCCc2nc(-c3ccccc3)cc(NCCc3ccncc3)c21 | – |

The remaining lines, values behind:

| Structure (SMILES) | IC50 [1] [nM] | IC50 [2] [nM] | also measured |
| --- | --- | --- | --- |
| COc1cccc(Nc2cc(-c3ccccc3)ncc2C(N)=O)c1 | 240 | – | – |
| CNC(=O)c1cnc(-c2ccccc2)cc1Nc1cccc2ncccc12 | 5800 | – | – |
| COc1cccc(Nc2cc(-c3ccccc3OC)nc3c2C(=O)NCC3)c1 | 32 | – | – |
| COc1cccc(Nc2cc(-c3cccc(-c4cccc(C(=O)NC5CC5)c4)c3)nc3c2C(=O)NCC3)c1 | 2.1 | 0.43 | – |
| COc1cccc(Nc2cc(C3CC3)nc3c2C(=O)NCC3)c1 | 8.5 | – | – |
| COc1cccc(Nc2cc(-c3cccc(Sc4cccc(OC)c4)c3)nc3c2C(=O)NCC3)c1 | 1.6 | 3.4 | – |
| NC(=O)c1cnc(-c2ccccc2)cc1Nc1cccc2ncccc12 | 35 | – | – |
| COC(=O)c1ccc(O)c(-c2cccc(-c3cc(Nc4cccc(OC)c4)c4c(n3)CCNC4=O)c2)c1 | 5.6 | 4.2 | – |
| O=C(NC1CC1)c1cccc(-c2cccc(-c3cc(Nc4ccnc5ccccc45)c4c(n3)CCNC4=O)c2)c1 | 0.27 | 0.46 | – |
| O=C(NC1CC1)c1cccc(-c2cccc(-c3cc(Nc4cncc5ccccc45)c4c(n3)CCNC4=O)c2)c1 | 0.32 | 1.1 | – |
| CCOC(=O)c1ccc(-c2cccc(-c3cc(Nc4cccc(OC)c4)c4c(n3)CCNC4=O)c2)cc1 | 7.2 | 1.2 | – |
| N#C/N=C1\NCCc2nc(-c3ccc(F)c(F)c3)cc(Nc3cccc4ncccc34)c21 | 0.89 | 17 | – |
| COc1cccc(Nc2cc(-c3cccc(-c4cccc(C(N)=O)c4)c3)nc3c2C(=O)NCC3)c1 | 0.28 | 2.3 | – |
| COc1cccc(Nc2cc(-c3cccc(-c4cccc(C(=O)NCCN(C)C)c4)c3)nc3c2C(=O)NCC3)c1 | 0.23 | 2.8 | – |
| CCOC(=O)c1ccc(-c2cccc(-c3cc(Nc4cccc5ncccc45)c4c(n3)CCNC4=O)c2)cc1 | 1.2 | 0.66 | – |
| O=C(NC1CC1)c1cccc(-c2cccc(-c3cc(Nc4cccc5ncccc45)c4c(n3)CCNC4=O)c2)c1 | 0.17 | 0.12 | Papp [3]: 0.15 ×10⁻⁶ cm/s; inhibition in vivo at 1 mg/kg (Rattus norvegicus [4]): 58%; Activity (Mustela putorius furo [5]): Dose-dependent effect; fold change (FC) (Rattus norvegicus [6]): 1.3; Cmax [7]: 118 ng/mL; solubility thermodynamic [8]: 4 µg/mL (≈ 7.61 µM); Drug uptake (Lung [9]): 20%; Drug uptake (Lung [10]): 15%; Imax (Rattus norvegicus [11]): 35%; Drug uptake (Lung [12]): 36%; AUC [13]: 108 ng·h/mL; Drug uptake (Lung [14]): 18%; Vd [15]: 3.9 L/kg; clearance [16]: 79 mL/min/kg; concentration at 1 h [17]: < 5 ng/mL; Activity (Mustela putorius furo [18]): Non-Toxic; half-life [19]: 54 min; fold change (FC) (Rattus norvegicus [20]): 0.7 |

From ChEMBL document CHEMBL4033796, “4-Amino-7,8-dihydro-1,6-naphthyridin-5(6 H)-ones as Inhaled Phosphodiesterase Type 4 (PDE4) Inhibitors: Structural Biology and Structure-Activity Relationships” (J Med Chem, 2018)
